Columns and labels:
Yellow fever virus = assay: Antiviral activity against Yellow fever virus infected in African green monkey Vero cells assessed as inhibition of virus-induced cytopathicity; format: functional, organism-based
Influenza A virus H3N2 [1] = assay: Antiviral activity against Influenza A virus H3N2 infected in MDCK cells assessed as inhibition of virus-induced visual cytopathicity; format: functional, organism-based
Influenza A virus H3N2 [2] = assay: Antiviral activity against Influenza A virus H3N2 infected in MDCK cells assessed as inhibition of virus-induced cytopathicity by MTS assay; format: functional, organism-based
Human alphaherpesvirus 3 [3] = assay: Antiviral activity against thymidine kinase deficient Varicella-Zoster virus infected in HEL cells assessed as reduction in virus plaque formation; format: functional, organism-based; details: Human alphaherpesvirus 3, HEL
Coxsackievirus B4 = assay: Antiviral activity against Coxsackie virus B4 infected in African green monkey Vero cells assessed as inhibition of virus-induced cytopathicity; format: functional, organism-based; details: Enterovirus B
[4] = Cytotoxicity against African green monkey Vero cells assessed as alteration of cell morphology by microscopic analysis; format: cell-based; details: chlorocebus sabaeus
Method in brief: (§1)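 The value is the minimal cytotoxic concentration (MCC), the lowest concentration that causes a microscopically visible change in cell morphology. It was read in the same HEL or Vero cell cultures used for the antiviral tests.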

Human coronavirus 229E = assay: Antiviral activity against Human coronavirus 229E infected in HEL cells assessed as inhibition of virus-induced cytopathicity; format: functional, organism-based
Influenza A virus [5] = assay: Antiviral activity against Influenza A virus H1N1 infected in MDCK cells assessed as inhibition of virus-induced cytopathicity by MTS assay; format: functional, organism-based
[6] = Cytotoxicity against MDCK cells assessed as alteration of cell morphology by microscopic analysis; format: cell-based, Canis lupus familiaris; details: dog
Human adenovirus 2 = assay: Antiviral activity against Adenovirus 2 infected in HEL cells assessed as inhibition of virus-induced cytopathicity; format: functional, organism-based; details: Human mastadenovirus C
[7] = test system: Respiratory syncytial virus; assay: Antiviral activity against Respiratory syncytial virus infected in human HeLa cells assessed as inhibition of virus-induced cytopathicity; format: functional, organism-based
[8] = test system: Vesicular stomatitis virus; assay: Antiviral activity against Vesicular stomatitis virus infected in human HeLa cells assessed as inhibition of virus-induced cytopathicity; format: functional, organism-based
Human alphaherpesvirus 1 [9] = assay: Antiviral activity against Herpes simplex virus 1 KOS infected in HEL cells assessed as inhibition of virus-induced cytopathicity; format: functional, organism-based; details: Human alphaherpesvirus 1, KOS
Human alphaherpesvirus 1 [10] = assay: Antiviral activity against acyclovir-resistant thymidine kinase deficient Herpes simplex virus 1 KOS infected in HEL cells assessed as inhibition of virus-induced cytopathicity; format: functional, organism-based; details: Human alphaherpesvirus 1, KOS
[11] = test system: Mammalian orthoreovirus 1; assay: Antiviral activity against Reovirus-1 infected in human HeLa cells assessed as inhibition of virus-induced cytopathicity; format: functional, organism-based; details: Mammalian orthoreovirus 1, HeLa
Human alphaherpesvirus 3 [12] = assay: Antiviral activity against thymidine kinase expressing Varicella-Zoster virus infected in HEL cells assessed as reduction in virus plaque formation; format: functional, organism-based; details: Human alphaherpesvirus 3, HEL
Punta Toro virus = assay: Antiviral activity against Punta Toro virus infected in African green monkey Vero cells assessed as inhibition of virus-induced cytopathicity; format: functional, organism-based
Vaccinia virus = assay: Antiviral activity against Vaccinia virus infected in HEL cells assessed as inhibition of virus-induced cytopathicity; format: functional, organism-based; details: Orthopoxvirus vaccinia
Human alphaherpesvirus 2 = assay: Antiviral activity against Herpes simplex virus 2 G infected in HEL cells assessed as inhibition of virus-induced cytopathicity; format: functional, organism-based; details: Human alphaherpesvirus 2, strain G
Influenza B virus [13] = assay: Antiviral activity against Influenza B virus infected in MDCK cells assessed as inhibition of virus-induced cytopathicity by MTS assay; format: functional, organism-based
[14] = Cytotoxicity against human HeLa cells assessed as alteration of cell morphology by microscopic analysis; format: cell-based
Human respirovirus 3 = assay: Antiviral activity against Parainfluenza virus 3 infected in human HeLa cells assessed as inhibition of virus-induced cytopathicity; format: functional, organism-based; details: Human respirovirus 3, HeLa
Influenza B virus [15] = assay: Antiviral activity against Influenza B virus infected in MDCK cells assessed as inhibition of virus-induced visual cytopathicity; format: functional, organism-based
Influenza A virus [16] = assay: Antiviral activity against Influenza A virus H1N1 infected in MDCK cells assessed as inhibition of virus-induced visual cytopathicity; format: functional, organism-based
Sindbis virus = assay: Antiviral activity against Sindbis Virus infected in African green monkey Vero cells assessed as inhibition of virus-induced cytopathicity; format: functional, organism-based
Human betaherpesvirus 5 [17] = assay: Antiviral activity against Human cytomegalovirus Davis infected in HEL cells assessed as inhibition of virus-induced cytopathicity; format: functional, organism-based; details: Human betaherpesvirus 5, Davis
[18] = Cytotoxicity against HEL cells assessed as alteration of cell morphology by microscopic analysis; format: cell-based; details: human; method in brief: as §1
Human betaherpesvirus 5 [19] = assay: Antiviral activity against Human cytomegalovirus AD169 infected in HEL cells assessed as inhibition of virus-induced cytopathicity; format: functional, organism-based; details: Human betaherpesvirus 5, AD169, HEL

Row | Compound | EC50 (Yellow fever virus) [µM] | EC50 (Influenza A virus H3N2 [1]) [µM] | EC50 (Influenza A virus H3N2 [2]) [µM] | EC50 (Human alphaherpesvirus 3 [3]) [µM] | EC50 (Coxsackievirus B4) [µM] | MCC [4] [µM] | EC50 (Human coronavirus 229E) [µM] | EC50 (Influenza A virus [5]) [µM] | MCC [6] [µM] | EC50 (Human adenovirus 2) [µM] | EC50 [7] [µM] | EC50 [8] [µM] | EC50 (Human alphaherpesvirus 1 [9]) [µM] | EC50 (Human alphaherpesvirus 1 [10]) [µM] | EC50 [11] [µM] | EC50 (Human alphaherpesvirus 3 [12]) [µM] | EC50 (Punta Toro virus) [µM] | EC50 (Vaccinia virus) [µM] | EC50 (Human alphaherpesvirus 2) [µM] | EC50 (Influenza B virus [13]) [µM] | also measured
1 | C/C(=C\CP(=O)(N[C@@H](C)C(=O)OC(C)C)Oc1ccccc1)Cn1cc(C)c(=O)[nH]c1=O (some centres undefined) | > 100 | > 100 | > 100 | > 100 | > 100 | ≥ 20 | > 100 | > 100 | > 100 | > 100 | > 100 | > 100 | > 100 | > 100 | > 100 | 76.5 | > 100 | > 100 | > 100 | > 100 | MCC [14]: ≥ 20 µM; EC50 (Human respirovirus 3): > 100 µM; EC50 (Influenza B virus [15]): > 100 µM; EC50 (Influenza A virus [16]): > 100 µM; EC50 (Sindbis virus): > 100 µM; EC50 (Human betaherpesvirus 5 [17]): > 100 µM; MCC [18]: > 100 µM; EC50 (Human betaherpesvirus 5 [19]): > 100 µM
2 | C/C(=C\CP(=O)(N[C@@H](C)C(=O)OCc1ccccc1)Oc1cccc2c1CCCC2)Cn1cc(C)c(=O)[nH]c1=O (some centres undefined) | > 100 | > 100 | > 100 | 47.2 | > 100 | ≥ 100 | > 100 | > 100 | > 100 | > 100 | > 100 | > 100 | > 100 | > 100 | > 100 | 50.2 | > 100 | > 100 | > 100 | > 100 | MCC [14]: ≥ 100 µM; EC50 (Human respirovirus 3): > 100 µM; EC50 (Influenza B virus [15]): > 100 µM; EC50 (Influenza A virus [16]): > 100 µM; EC50 (Sindbis virus): > 100 µM; EC50 (Human betaherpesvirus 5 [17]): > 100 µM; MCC [18]: > 100 µM; EC50 (Human betaherpesvirus 5 [19]): > 100 µM
3 | C/C(=C\CP(=O)(N[C@@H](C)C(=O)OC(C)C)Oc1ccccc1)Cn1ccc(=O)[nH]c1=O (some centres undefined) | > 100 | > 100 | > 100 | > 100 | > 100 | > 100 | > 100 | > 100 | > 100 | > 100 | > 100 | > 100 | > 100 | > 100 | > 100 | > 100 | > 100 | > 100 | > 100 | > 100 | MCC [14]: > 100 µM; EC50 (Human respirovirus 3): > 100 µM; EC50 (Influenza B virus [15]): > 100 µM; EC50 (Influenza A virus [16]): > 100 µM; EC50 (Sindbis virus): > 100 µM; EC50 (Human betaherpesvirus 5 [17]): > 100 µM; MCC [18]: > 100 µM; EC50 (Human betaherpesvirus 5 [19]): > 100 µM
